Test [1] deals with Bacillus subtilis. Kind of test: Antimicrobial activity against Bacillus subtilis after 24 hrs by micro-dilution susceptibility method. The format is functional. An outline of the steps:
(§1)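 Broth microdilution in Müller-Hinton broth against S. aureus IFO 3060, B. subtilis IFO 3007, E. coli IFO 3301 and P. aeruginosa IFO 3448. These are the same standard strains used in the disc-diffusion primary screen. Compounds were solubilized in DMSO. MIC recorded as the minimal inhibitory concentration.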
(In general: In broth dilution the organism is exposed to a series of concentrations in liquid medium.)

Test [2] deals with Micrococcus luteus. The test is described as follows: Antimicrobial activity against Micrococcus luteus at 200 ug after 24 hrs by agar disc diffusion method. The following applies: read-out: DIZ. The format is functional. (In general: Agar diffusion results depend on both activity and mobility in agar.)
In test [3] the test system is Staphylococcus aureus. The test is described as follows: Antimicrobial activity against Staphylococcus aureus at 200 ug after 24 hrs by agar disc diffusion method. The format is functional. To be noted: read-out: DIZ.
The subject of test [4] is Staphylococcus aureus. Kind of test: Antimicrobial activity against Staphylococcus aureus after 24 hrs by micro-dilution susceptibility method. The format is functional. An outline of the steps:
as §1

Test [5] has as its system Pseudomonas aeruginosa. The test is described as follows: Antimicrobial activity against Pseudomonas aeruginosa after 24 hrs by micro-dilution susceptibility method. The format is functional. Put shortly: as §1
Test [6] relates to Escherichia coli. Kind of test: Antimicrobial activity against Escherichia coli after 24 hrs by micro-dilution susceptibility method.
Another test deals with T1, Dihydrofolate reductase (Bos taurus, UniProt P00376).
T1 sequence (P00376 whole entry): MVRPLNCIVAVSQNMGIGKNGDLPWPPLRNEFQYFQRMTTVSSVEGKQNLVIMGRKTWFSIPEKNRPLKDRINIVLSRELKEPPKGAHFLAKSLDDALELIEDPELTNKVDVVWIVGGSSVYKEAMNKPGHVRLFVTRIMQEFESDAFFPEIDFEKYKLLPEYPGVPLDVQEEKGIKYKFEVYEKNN
Kind of test: Inhibition of bovine DHFR after 2 mins by spectrophotometry.

Test [7] relates to Bacillus subtilis. The test is described as follows: Antimicrobial activity against Bacillus subtilis at 200 ug after 24 hrs by agar disc diffusion method. To be noted: read-out: DIZ. The format is functional.
Test [8] concerns Pseudomonas aeruginosa. Kind of test: Antimicrobial activity against Pseudomonas aeruginosa at 200 ug after 24 hrs by agar disc diffusion method. The format is functional. To be noted: read-out: DIZ.
For test [9], the system named is Micrococcus luteus. Kind of test: Antimicrobial activity against Micrococcus luteus after 24 hrs by micro-dilution susceptibility method. The format is functional. An outline of the steps: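 MIC by broth microdilution in Müller-Hinton broth against M. luteus IFO 3232, the same strain used in the disc-diffusion primary screen.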
The test system of test [10] is Escherichia coli. The test is described as follows: Antimicrobial activity against Escherichia coli at 200 ug after 24 hrs by agar disc diffusion method. To be noted: read-out: DIZ. The format is functional.
The test system of test [11] is Micrococcus luteus. The test is described as follows: Antimicrobial activity against Micrococcus luteus at 100 ug after 24 hrs by agar disc diffusion method. The format is functional. Put shortly: (§2)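 Agar disc diffusion on Müller-Hinton agar. Sterile 8 mm filter-paper discs were moistened with the compound in DMSO. Strains were B. subtilis IFO 3007 and M. luteus IFO 3232. Plates were incubated at 37 °C, and growth-inhibition zone diameters were measured in mm after 24 h. DMSO served as the solvent control.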

Test [12] relates to Bacillus subtilis. Kind of test: Antimicrobial activity against Bacillus subtilis at 100 ug after 24 hrs by agar disc diffusion method. The format is functional. Put shortly:
as §2

The subject of test [13] is Pseudomonas aeruginosa. The test is described as follows: Antimicrobial activity against Pseudomonas aeruginosa at 100 ug after 24 hrs by agar disc diffusion method. The format is functional. The following applies: read-out: DIZ.
For test [14], the system named is Escherichia coli. The test is described as follows: Antimicrobial activity against Escherichia coli at 100 ug after 24 hrs by agar disc diffusion method. The format is functional. To be noted: read-out: DIZ.
In test [15] the test system is Staphylococcus aureus. Kind of test: Antimicrobial activity against Staphylococcus aureus at 100 ug after 24 hrs by agar disc diffusion method. The format is functional. To be noted: read-out: DIZ.

≈ marks a conversion by molar mass, not a printed value.

Usually MIC stands for the lowest concentration that inhibits growth of the organism. A high value points to weaker potency. The term IC50 denotes the midpoint of a concentration-inhibition curve. As for `CCOC(=O)c1nc(N)sc1Sc1nc2ccc(C)cc2c(=O)n1Cc1ccccc1`, the MIC with Bacillus subtilis [1] was 2 µg/mL (≈ 4.42 µM); against Staphylococcus aureus [4] it was 2 µg/mL (≈ 4.42 µM); in the test on Pseudomonas aeruginosa [5] it was 4 µg/mL (≈ 8.84 µM); against Escherichia coli [6] it was 2 µg/mL (≈ 4.42 µM); with Micrococcus luteus [9], 4 µg/mL (≈ 8.84 µM). In addition, the zone of inhibition at 200 µg/disc in the test on Micrococcus luteus [2] stood at 20 mm; in the test on Staphylococcus aureus [3], 24 mm; in the test on Bacillus subtilis [7] it was 26 mm; in the test on Pseudomonas aeruginosa [8] it was 18 mm; with Escherichia coli [10], 24 mm. In addition, the concentration for half-maximal inhibition (IC50) at Dihydrofolate reductase came out at 4 µM.

Regarding GENTAMICIN, the MIC came to 2 µg/mL against Bacillus subtilis [1], 2 µg/mL against Staphylococcus aureus [4], 1 µg/mL in the test on Pseudomonas aeruginosa [5] and 2 µg/mL against Micrococcus luteus [9]. Moreover, the figures for the inhibition zone (IZ) in the test with Micrococcus luteus [11] and in the test with Bacillus subtilis [12] were 18 mm and 25 mm, respectively.

Turning to `CC(=O)NS(=O)(=O)c1ccc(N)cc1` [SULFACETAMIDE], the zone of inhibition at 100 µg/disc in the test on Pseudomonas aeruginosa [13] turned out to be 25 mm; in the test with Escherichia coli [14], 28 mm; with Micrococcus luteus [11] (read-out: DIZ), 18 mm; in the test with Bacillus subtilis [12] (read-out: DIZ) it was 22 mm; in the test with Staphylococcus aureus [15], 20 mm. The MIC against Bacillus subtilis [1] was 2 µg/mL (≈ 9.34 µM); with Staphylococcus aureus [4], 2 µg/mL (≈ 9.34 µM); in the test on Pseudomonas aeruginosa [5], 2 µg/mL (≈ 9.34 µM); against Escherichia coli [6] it was 1 µg/mL (≈ 4.67 µM); against Micrococcus luteus [9], 2 µg/mL (≈ 9.34 µM).

These data come from ChEMBL document CHEMBL2375290, “Nonclassical antifolates, part 3: synthesis, biological evaluation and molecular modeling study of some new 2-heteroarylthio-quinazolin-4-ones” (Eur J Med Chem, 2013).
